Variants at the floor of the assay were thinned out.
B1: tRNA (parent)
chain: GUUCCGUUGGCGUAAUGGUAACGCGUCUCCCUCCUAAGGAGAAGACUGCGGGUUCGAGUCCCGUACGGAACG

Variants of: B1
Assay: yeast fitness relative to wild type (ratio to wild type); higher = fitter; tRNA-Arg(CCU), competitive growth, 37 C, YPD
How it was run: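 Variants of the tRNA-Arg(CCU) gene, chemically synthesised with a 3% per-site mutation rate at 69 sites, were placed at the native genomic locus in Saccharomyces cerevisiae. The pooled strains were competed in YPD at 37°C for 24 hours in six parallel replicates. Gene amplicons from the start population and from each end population were read by 100-nucleotide paired-end sequencing. Darwinian fitness relative to wild type came from changes in genotype frequencies; genotypes needed ≥ 100 starting reads, and estimates < 0.5 were set to 0.5.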

With C11G C22U G68C as the variant, how does the yeast fitness read?
Its yeast fitness is 0.732.

For C11G A43U G67C, which yeast fitness is on record?
The yeast fitness was 0.505.

Which yeast fitness does the source give for C11G C31G C34U A40C here?
Its yeast fitness is ≤ 0.5.

With C11G C29G C33U C46A C49G G68C as the variant, how does the yeast fitness read?
Its yeast fitness is ≤ 0.5.

For C11G A20U C29A C30U C46G, which yeast fitness is on record?
Its yeast fitness is ≤ 0.5.

For C11G C29A U35C A43C, which yeast fitness is on record?
The yeast fitness was ≤ 0.5.

With C11A U26G as the variant, how does the yeast fitness read?
The yeast fitness was 0.599.

For C11G C46U A65C, which yeast fitness is on record?
The yeast fitness was 0.561.

For C11G A14G G41A, which yeast fitness is on record?
Its yeast fitness is ≤ 0.5.

Which yeast fitness does the source give for C11G G48A A69U here?
Its yeast fitness is ≤ 0.5.

With C11G G18A C24U G58A A70G as the variant, how does the yeast fitness read?
The yeast fitness was ≤ 0.5.

Which yeast fitness does the source give for C11G G44C here?
Its yeast fitness is 0.639.

With C11G C29G C49U G63A as the variant, how does the yeast fitness read?
The yeast fitness was ≤ 0.5.

With C11G C49U C62U as the variant, how does the yeast fitness read?
The yeast fitness was 0.535.

With C11G A36C C46G C60G as the variant, how does the yeast fitness read?
The yeast fitness was 0.68.

For C11G C22G C27G C62U, which yeast fitness is on record?
The yeast fitness was 0.578.

With C11G G18C C27A C66U as the variant, how does the yeast fitness read?
Its yeast fitness is 0.636.

With C11G G25A C29U C34U as the variant, how does the yeast fitness read?
Its yeast fitness is ≤ 0.5.

Which yeast fitness does the source give for C11G C31A G39A G48A A57G A65G here?
Its yeast fitness is ≤ 0.5.

Which yeast fitness does the source give for C11G A14G G39C C55U here?
The yeast fitness was ≤ 0.5.

For C11G A70C, which yeast fitness is on record?
The yeast fitness was 0.776.

With C11G C22G C33G as the variant, how does the yeast fitness read?
The yeast fitness was 0.59.

Which yeast fitness does the source give for C11A U19G here?
The yeast fitness was 0.669.

With C11G A36C C46U as the variant, how does the yeast fitness read?
Its yeast fitness is ≤ 0.5.

With C11G A15C G50C as the variant, how does the yeast fitness read?
Its yeast fitness is ≤ 0.5.

Which yeast fitness does the source give for C11G C27U C34U here?
The yeast fitness was ≤ 0.5.

For C11G G12C U54A C60A A69C, which yeast fitness is on record?
The yeast fitness was 0.557.

With C11G C31A A42G A43G G68C as the variant, how does the yeast fitness read?
Its yeast fitness is ≤ 0.5.

With C11G A42G A45U U64C A70C as the variant, how does the yeast fitness read?
Its yeast fitness is 0.527.

For C11G A40C C46U C60A, which yeast fitness is on record?
Its yeast fitness is ≤ 0.5.

With C11G U13C A37U as the variant, how does the yeast fitness read?
The yeast fitness was ≤ 0.5.

With C11G A14C A15C A40C A70C as the variant, how does the yeast fitness read?
Its yeast fitness is ≤ 0.5.

With C11G C29U C61A as the variant, how does the yeast fitness read?
The yeast fitness was ≤ 0.5.

For C11A U19G A36G C49U U54C A69C, which yeast fitness is on record?
Its yeast fitness is ≤ 0.5.

Which yeast fitness does the source give for C11A U59C C61A C62U here?
The yeast fitness was ≤ 0.5.

With C11G A20U U28C A37C C49G as the variant, how does the yeast fitness read?
Its yeast fitness is 0.611.

With C11G G44C C66A as the variant, how does the yeast fitness read?
Its yeast fitness is 0.614.

With C11G G48C G51C U53C A57U C66U as the variant, how does the yeast fitness read?
Its yeast fitness is ≤ 0.5.

For C11G G12C G23C A40G, which yeast fitness is on record?
Its yeast fitness is ≤ 0.5.

With C11G C29U C34U C62A U64C C66U as the variant, how does the yeast fitness read?
The yeast fitness was ≤ 0.5.

With C11G C27U C46G as the variant, how does the yeast fitness read?
The yeast fitness was ≤ 0.5.

Which yeast fitness does the source give for C11G A15G C22A U26A C55G here?
Its yeast fitness is ≤ 0.5.

For C11G C49A A57U U64A G67U, which yeast fitness is on record?
The yeast fitness was ≤ 0.5.

With C11G A45U U64C as the variant, how does the yeast fitness read?
The yeast fitness was ≤ 0.5.

For C11G C30U A37C C46U A57C, which yeast fitness is on record?
The yeast fitness was ≤ 0.5.

With C11G G12C A40G U47C G50C as the variant, how does the yeast fitness read?
Its yeast fitness is 0.897.

Which yeast fitness does the source give for C11G A14U G17A A36G G41A C55G C61A here?
The yeast fitness was ≤ 0.5.

For C11G A21U G39C G44A U47A, which yeast fitness is on record?
The yeast fitness was ≤ 0.5.

For C11G U16A G23C C30U C34U G67U, which yeast fitness is on record?
Its yeast fitness is 0.537.

With C11G C29A C60U U64A as the variant, how does the yeast fitness read?
The yeast fitness was ≤ 0.5.

For C11G C24G A57G, which yeast fitness is on record?
Its yeast fitness is ≤ 0.5.

With C11G G68C as the variant, how does the yeast fitness read?
The yeast fitness was 0.597.

Which yeast fitness does the source give for C11G A20C C24U A36C U47A here?
The yeast fitness was 0.61.

For C11A U16C, which yeast fitness is on record?
The yeast fitness was 0.644.

With C11G A14C C30G A45G U53C as the variant, how does the yeast fitness read?
Its yeast fitness is 0.531.

With C11G C29G U35C A45U as the variant, how does the yeast fitness read?
The yeast fitness was ≤ 0.5.

For C11G A42C U47A G63C A69C, which yeast fitness is on record?
The yeast fitness was ≤ 0.5.

For C11G A36C G52C G56A, which yeast fitness is on record?
The yeast fitness was ≤ 0.5.

For C11G A21G A40G, which yeast fitness is on record?
Its yeast fitness is ≤ 0.5.

Which yeast fitness does the source give for C11G C34G G48A here?
Its yeast fitness is ≤ 0.5.

For C11G C24G G67C, which yeast fitness is on record?
Its yeast fitness is 0.566.

With C11G A15U as the variant, how does the yeast fitness read?
Its yeast fitness is 0.594.

For C11G C27G A70G, which yeast fitness is on record?
The yeast fitness was ≤ 0.5.

With C11G C24A C66G as the variant, how does the yeast fitness read?
The yeast fitness was ≤ 0.5.

For C11G G39A, which yeast fitness is on record?
Its yeast fitness is 0.63.

With C11G U16A C30A A69U as the variant, how does the yeast fitness read?
Its yeast fitness is ≤ 0.5.

Which yeast fitness does the source give for C11G A40U C62A here?
The yeast fitness was ≤ 0.5.

For C11G C30G C33A C66U, which yeast fitness is on record?
Its yeast fitness is ≤ 0.5.

For C11G C30G C31G U32A G56A, which yeast fitness is on record?
The yeast fitness was ≤ 0.5.

Which yeast fitness does the source give for C11G A15C G17A G18C here?
Its yeast fitness is ≤ 0.5.

With C11G A40U A45U A69U as the variant, how does the yeast fitness read?
Its yeast fitness is ≤ 0.5.

With C11G A14U C34A A57G as the variant, how does the yeast fitness read?
Its yeast fitness is 0.642.

With C11G U13G G23C C34U U59C C66U as the variant, how does the yeast fitness read?
The yeast fitness was ≤ 0.5.

With C11G A21U U26C as the variant, how does the yeast fitness read?
Its yeast fitness is ≤ 0.5.

For C11G C55G G63C G67C, which yeast fitness is on record?
Its yeast fitness is 0.557.

For C11G C30G C31G U32A C66U, which yeast fitness is on record?
Its yeast fitness is 0.551.

With C11A U16C G18C A45C A57C as the variant, how does the yeast fitness read?
Its yeast fitness is ≤ 0.5.

For C11G A36C G56A A69U, which yeast fitness is on record?
Its yeast fitness is ≤ 0.5.

For C11G A21G C34A, which yeast fitness is on record?
Its yeast fitness is ≤ 0.5.

Which yeast fitness does the source give for C11A U19G A36G U54C C66U A69C here?
The yeast fitness was ≤ 0.5.

Which yeast fitness does the source give for C11G U13A U16G U26A A65G here?
The yeast fitness was ≤ 0.5.

With C11G A14C A37C G44C C61G G63C as the variant, how does the yeast fitness read?
The yeast fitness was ≤ 0.5.

For C11G U13G A20C C27G C29A, which yeast fitness is on record?
Its yeast fitness is ≤ 0.5.

With C11G C27A C34G as the variant, how does the yeast fitness read?
Its yeast fitness is ≤ 0.5.
